This is an account of results in ChEMBL document CHEMBL5038582, “Adamantyl Isothiocyanates as Mutant p53 Rescuing Agents and Their Structure-Activity Relationships” (J Med Chem, 2021).

Activity calls are given as the source filed them. No cut-off for these calls is given here.

Series [1] deals with MDA-MB-468. Briefly: Effect on p53 R273H mutant mRNA expression in human MDA-MB-468 cells at 6 uM measured after 4 hrs by qRT-PCR analysis. It is filed as functional, cell-based. The gist of the method: (§1)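 Cells treated with DMSO or 6 µM test compound for 4 h. RNA extracted, cDNA synthesised, transcript measured by TaqMan qRT-PCR and normalised to GAPDH. Averages from triplicates of repeated experiments, with standard deviation.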

The subject of series [2] is MCF7. Briefly: Inhibition of colony formation in human MCF7 cells expressing wild type p53 assessed as decrease in number of colonies at 1.5 to 24 uM incubated for 24 hrs followed by incubation in fresh medium for 10 days by methylene blue staining based analysis. Conditions: dose 1.5-24 µM. In kind it is functional, cell-based. The gist of the method:
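500 cells/well seeded 24 h before treatment. Cells exposed to compound or DMSO control for 24 h at 37 °C, then grown 10 days at 37 °C in RPMI with 10% FBS. Colonies fixed in methanol, stained with methylene blue and counted. Survival expressed as percent of DMSO control.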

The test system of series [3] is MDA-MB-231. Put plainly: Induction of apoptosis in human MDA-MB-231 cells expressing p53 R280K mutant assessed fold increase in number of Annexin-V stained cells at 6 to 12 uM incubated for 24 hrs by AnnexinV-FITC and PI staining based flow cytometry relative to control. In kind it is functional. The settings on record: dose 6-12 µM. Put shortly: (§2)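 24 h treatment, DMSO control. Cells scraped, washed in PBS, then given fluorochrome-conjugated Annexin V for 15 min at RT in the dark, followed by PI (0.1 µg/ml) in binding buffer. Read by flow cytometry on LSRFortessa. Annexin V-positive cells expressed relative to the DMSO control.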

Series [4] relates to MDA-MB-468. Briefly: Induction of apoptosis in human MDA-MB-468 cells expressing p53 R273H mutant assessed fold increase in number of Annexin-V stained cells at 6 to 12 uM incubated for 24 hrs by AnnexinV-FITC and PI staining based flow cytometry relative to control. The settings on record: dose 6-12 µM. In kind it is functional. Put shortly: as §2
Series [5] has as its system MCF7. Put plainly: Induction of apoptosis in human MCF7 cells expressing wild type p53 assessed as decrease in level of uncleaved PARP1 level at 6 to 12 uM measured after 24 hrs by western blotting analysis. In kind it is functional, cell-based. The settings on record: dose 6-12 µM. Put shortly: (§3)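 Cells treated with DMSO or compound at 6 or 12 µM for 24 h, then lysed in Tris-Cl pH 8.0/NaCl/glycerol/NP-40/EDTA buffer with protease inhibitors. 100 µg lysate resolved on 4-12% SDS-PAGE and blotted to PVDF. Probed with anti-PARP or anti-caspase 3, then HRP secondary and ECL. GAPDH reprobe as control.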

Series [6] deals with MCF7. Briefly: Induction of apoptosis in human MCF7 cells expressing wild type p53 assessed as increase in cleaved PARP1 level at 6 to 12 uM measured after 24 hrs by western blotting analysis. Conditions: dose 6-12 µM. In kind it is functional, cell-based. The gist of the method: as §3
In series [7] the test system is Cellular tumor antigen p53 (Homo sapiens), P04637 [R273H]. Briefly: Reactivation of transactivation function to p53 R273H mutant in human MDA-MB-468 cells assessed as increase in p21 mRNA expression at 6 uM incubated for 4 hrs by qRT-PCR analysis. It is filed as cell-based. Conditions: filed as activator. Put shortly:
as §1

For series [8], the system named is MCF7. Briefly: Antiproliferative activity against human MCF7 cells expressing WT p53 assessed as inhibition of cell growth at 10 to 50 uM incubated for 24 to 72 hrs by WST-1 assay. Conditions: dose 10-50 µM, time 24-72 hrs. It is filed as functional, cell-based. The gist of the method:
(§4)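 WST-1 proliferation assay. Compound diluted in DMSO so that 10 μl of stock in 1 ml of cells (40,000 cells/ml) gives the test concentration at 1% DMSO. Cells plated at 4,000/well in duplicate and incubated at 37 °C for 24 h or 72 h. Result given as % of the 1% DMSO control.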

Series [9] has as its system MDA-MB-231. Put plainly: Cell cycle arrest in human MDA-MB-231 cells expressing p53 R280K mutant assessed as accumulation of cells at G1 phase at 6 uM measured after 24 hrs by PI staining based flow cytometry (reference value: 42.9%).
The subject of series [10] is MDA-MB-231. Briefly: Induction of apoptosis in human MDA-MB-231 cells expressing p53 R280K mutant assessed as decrease in level of uncleaved PARP1 level at 6 to 12 uM measured after 24 hrs by western blotting analysis. It is filed as functional, cell-based. The settings on record: dose 6-12 µM. Put shortly: as §3
Series [11] deals with MDA-MB-436. Briefly: Antiproliferative activity against human p53-null MDA-MB-436 cells assessed as inhibition of cell growth at 10 to 50 uM measured after 24 to 72 hrs by WST-1 assay. In kind it is functional, cell-based. Conditions: dose 10-50 µM, time 24-72 hrs. Put shortly:
as §4

The subject of series [12] is MDA-MB-231. Briefly: Antiproliferative activity against human MDA-MB-231cells expressing p53 R280K mutant assessed as inhibition of cell growth at 10 to 50 uM incubated for 24 hrs by WST-1 assay. Conditions: dose 10-50 µM. In kind it is functional, cell-based. The gist of the method: as §4
The test system of series [13] is MDA-MB-468. Briefly: Antiproliferative activity against human MDA-MB-468 cells transfected with p53 siRNA assessed as inhibition of cell growth at 5 to 25 uM measured after 24 hrs by WST-1 assay. Conditions: dose 5-25 µM. It is filed as functional, cell-based. The gist of the method:
(§5)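 MDA-MB-468 cells plated at 50-60% confluence 24 h before transfection. p53 SMARTpool or non-specific siRNA (0.430 nmol) given with Lipofectamine 2000 in Opti-MEM for 5 h, repeated after 24 h. Drug or DMSO added 72 h after the first transfection. Proliferation read by WST-1, % of DMSO control.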

Series [14] concerns MDA-MB-468. Put plainly: Antiproliferative activity against human MDA-MB-468 cells transfected with non-specific siRNA assessed as inhibition of cell growth at 5 to 25 uM measured after 24 hrs by WST-1 assay. It is filed as functional, cell-based. The settings on record: dose 5-25 µM. Put shortly: as §5
The subject of series [15] is MDA-MB-468. Put plainly: Induction of apoptosis in human MDA-MB-468 cells expressing p53 R273H mutant assessed as increase in level of cleaved PARP1 level at 6 to 12 uM measured after 24 hrs by western blotting analysis. In kind it is functional, cell-based. The settings on record: dose 6-12 µM. Put shortly: as §3
In series [16] the test system is MDA-MB-231. Briefly: Induction of apoptosis in human MDA-MB-231 cells expressing p53 R280K mutant assessed as decrease in level of uncleaved caspase 3 level at 6 to 12 uM measured after 24 hrs by western blotting analysis. Conditions: dose 6-12 µM. In kind it is functional, cell-based. The gist of the method:
as §3

A short description of series [17]: Octanol-water partition coefficient, logP of the compound by HPLC-MS analysis. It is filed as physicochemical. The settings on record: 18 h. Put shortly:
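Compound (10 µL of 10 mM DMSO stock) added to 0.5 mL octanol plus 0.5 mL sodium phosphate buffer pH 7.4. Stirred 18 h, centrifuged 2 h at 3600 rpm. Concentration in each phase measured by LC-MS on a C18 column.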

In series [18] the test system is MDA-MB-468. Briefly: Induction of apoptosis in human MDA-MB-468 cells expressing p53 R273H mutant assessed increase in number of Annexin-V stained cells at 6 to 12 uM incubated for 24 hrs by AnnexinV-FITC and PI staining based flow cytometry. In kind it is functional, cell-based. The settings on record: dose 6-12 µM. Put shortly:
as §2

For series [19], the system named is MDA-MB-231. Put plainly: Induction of apoptosis in human MDA-MB-231 cells expressing p53 R280K mutant assessed increase in number of Annexin-V stained cells at 6 to 12 uM incubated for 24 hrs by AnnexinV-FITC and PI staining based flow cytometry. In kind it is functional, cell-based. The settings on record: dose 6-12 µM. The gist of the method:
as §2

For `S=C=NCCCC12CC3CC(CC(C3)C1)C2`, the outcome in series [1], in [5], in series [6], in [11] and in series [13] was inactive. Besides, the inhibition entry in [2] is “Active”. Further, the “fold change (FC)” value in [3] and in series [4] was 2 in each case. Moreover, the result in series [7], in series [8], in series [10], in [14], in series [15] and in series [16] was Active. The figures for the Activity in series [9] and in [12] were 48.2% and “Dose-Dependent Effect”, respectively.
For the compound `[Se]=C=NCCC12CC3CC(CC(C3)C1)C2`, the outcome in series [1], in series [5] and in [6] was inactive. The logP in [17] is 4.05. The inhibition entry in series [2] is “Active”. Besides, the result in [18], in series [7], in series [19], in [8], in series [10] and in [15] was Active. In series [16], the outcome was Active.
